Test results published in ChEMBL document CHEMBL1221358, “Application of a novel in silico high-throughput screen to identify selective inhibitors for protein-protein interactions” (Bioorg Med Chem Lett, 2010).
Active and inactive are the calls of the source. The rule behind the calls is not given here.

Columns and labels:
[1] = target: T1, Toll-like receptor 4 (Mus musculus) (UniProt Q9QUK6); assay: Inhibition of LPS-induced TLR4 activation in mouse RAW264.7 cells at 200 nM to 200 uM; format: cell-based
T1 sequence (whole entry): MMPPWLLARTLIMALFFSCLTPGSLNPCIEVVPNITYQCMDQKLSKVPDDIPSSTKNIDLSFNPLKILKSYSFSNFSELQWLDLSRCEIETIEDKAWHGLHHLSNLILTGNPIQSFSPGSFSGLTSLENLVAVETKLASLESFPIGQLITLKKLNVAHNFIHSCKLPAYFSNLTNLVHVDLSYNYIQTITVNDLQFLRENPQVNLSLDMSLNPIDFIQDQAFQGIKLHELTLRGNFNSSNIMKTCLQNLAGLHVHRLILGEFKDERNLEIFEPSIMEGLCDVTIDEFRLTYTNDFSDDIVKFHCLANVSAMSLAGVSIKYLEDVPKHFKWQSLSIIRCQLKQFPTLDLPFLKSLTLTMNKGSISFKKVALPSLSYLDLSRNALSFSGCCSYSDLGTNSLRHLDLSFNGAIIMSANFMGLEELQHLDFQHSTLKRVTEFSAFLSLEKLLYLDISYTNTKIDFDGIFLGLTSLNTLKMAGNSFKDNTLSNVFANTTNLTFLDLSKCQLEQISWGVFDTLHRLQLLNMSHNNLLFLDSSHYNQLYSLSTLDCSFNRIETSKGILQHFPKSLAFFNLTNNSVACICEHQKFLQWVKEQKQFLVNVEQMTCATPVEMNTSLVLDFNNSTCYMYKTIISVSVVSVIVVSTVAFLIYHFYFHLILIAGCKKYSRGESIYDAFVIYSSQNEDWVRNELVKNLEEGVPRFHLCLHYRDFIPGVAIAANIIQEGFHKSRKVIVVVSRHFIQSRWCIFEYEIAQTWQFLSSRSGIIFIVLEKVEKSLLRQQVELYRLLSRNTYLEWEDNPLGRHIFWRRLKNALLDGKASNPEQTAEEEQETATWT
Outline: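 RAW264.7 mouse macrophages plated at 2×10^5 cells/ml on glass-bottom dishes 18 h before imaging. Washed with HBSS/25 mM HEPES pH 7.4, then placed in warmed conditioned Hanks imaging medium. Live-cell frames taken every 7.5 s: 5 baseline frames, vehicle or antagonist added, 20 frames, then LPS (E. coli 0111:B4) added, 20 further frames. C5a added to non-responding dishes to confirm the cells could respond.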

RAW264.7 = assay: Cytotoxicity against mouse RAW264.7 cells; format: cell-based
[2] = target: Toll-like receptor 4 (Homo sapiens) (UniProt O00206); assay: Inhibition of TLR4 binding to […]
[3] = target: T1, Toll-like receptor 4 (Mus musculus); assay: Inhibition TLR4-mediated NO production in mouse RAW264.7 cells at 300 nM
[4] = target: T2, Toll-like receptor 3 (Mus musculus) (UniProt Q99MB1); assay: Inhibition TLR3-mediated NO production in mouse RAW264.7 cells at 300 nM
T2 sequence (whole entry): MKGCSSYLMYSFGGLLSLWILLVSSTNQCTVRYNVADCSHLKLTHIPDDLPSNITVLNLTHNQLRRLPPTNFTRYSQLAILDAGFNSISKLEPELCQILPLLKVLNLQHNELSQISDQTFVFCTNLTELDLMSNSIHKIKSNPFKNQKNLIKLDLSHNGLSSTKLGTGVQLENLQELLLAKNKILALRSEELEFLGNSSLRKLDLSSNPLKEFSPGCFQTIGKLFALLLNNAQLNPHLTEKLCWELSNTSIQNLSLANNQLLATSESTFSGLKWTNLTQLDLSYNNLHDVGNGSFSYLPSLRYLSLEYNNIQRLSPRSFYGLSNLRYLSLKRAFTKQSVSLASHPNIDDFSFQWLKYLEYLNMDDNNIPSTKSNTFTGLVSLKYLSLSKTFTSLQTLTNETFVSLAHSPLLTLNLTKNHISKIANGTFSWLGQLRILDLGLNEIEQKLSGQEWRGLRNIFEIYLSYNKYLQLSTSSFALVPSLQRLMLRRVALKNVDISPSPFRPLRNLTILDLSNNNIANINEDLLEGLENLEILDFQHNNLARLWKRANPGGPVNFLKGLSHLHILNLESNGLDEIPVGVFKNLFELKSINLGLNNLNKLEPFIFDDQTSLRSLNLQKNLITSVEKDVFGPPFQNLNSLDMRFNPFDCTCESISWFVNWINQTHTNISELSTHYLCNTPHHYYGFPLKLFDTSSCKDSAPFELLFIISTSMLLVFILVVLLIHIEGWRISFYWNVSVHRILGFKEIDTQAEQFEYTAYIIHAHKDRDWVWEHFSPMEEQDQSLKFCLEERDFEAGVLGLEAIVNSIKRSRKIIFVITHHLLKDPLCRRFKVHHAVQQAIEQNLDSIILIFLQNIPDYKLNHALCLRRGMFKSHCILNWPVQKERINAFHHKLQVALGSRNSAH

[5] = target: Toll-like receptor 2 (Mus musculus) (UniProt Q9QUN7); assay: Inhibition TLR2-mediated NO production in mouse RAW264.7 cells at 300 nM
[6] = target: T3, Toll-like receptor 6 (Mus musculus) (UniProt Q9EPW9); assay: Inhibition TLR6-mediated NO production in mouse RAW264.7 cells at 300 nM
T3 sequence (whole entry): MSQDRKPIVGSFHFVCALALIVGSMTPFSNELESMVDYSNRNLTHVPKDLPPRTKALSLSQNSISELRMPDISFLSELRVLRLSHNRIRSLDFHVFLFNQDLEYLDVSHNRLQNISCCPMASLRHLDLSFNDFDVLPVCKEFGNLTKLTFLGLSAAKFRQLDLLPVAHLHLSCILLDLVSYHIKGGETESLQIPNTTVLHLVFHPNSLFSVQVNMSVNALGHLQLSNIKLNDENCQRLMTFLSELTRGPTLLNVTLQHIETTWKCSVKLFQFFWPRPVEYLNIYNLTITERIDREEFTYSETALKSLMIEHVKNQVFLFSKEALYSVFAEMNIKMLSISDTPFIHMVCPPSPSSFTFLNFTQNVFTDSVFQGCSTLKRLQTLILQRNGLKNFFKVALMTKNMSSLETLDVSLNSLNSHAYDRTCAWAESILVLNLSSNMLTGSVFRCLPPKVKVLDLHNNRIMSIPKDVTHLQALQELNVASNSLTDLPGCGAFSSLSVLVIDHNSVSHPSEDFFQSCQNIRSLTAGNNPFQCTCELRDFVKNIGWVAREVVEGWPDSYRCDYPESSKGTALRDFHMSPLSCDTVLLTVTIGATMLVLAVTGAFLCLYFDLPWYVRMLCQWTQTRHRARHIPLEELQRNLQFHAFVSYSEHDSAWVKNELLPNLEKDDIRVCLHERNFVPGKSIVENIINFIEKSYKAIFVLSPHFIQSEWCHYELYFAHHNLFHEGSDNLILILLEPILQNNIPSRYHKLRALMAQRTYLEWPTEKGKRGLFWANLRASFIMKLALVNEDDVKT

[7] = target: T4, Toll-like receptor 7 (Mus musculus) (UniProt P58681); assay: Inhibition TLR7-mediated NO production in mouse RAW264.7 cells at 300 nM
T4 sequence (whole entry): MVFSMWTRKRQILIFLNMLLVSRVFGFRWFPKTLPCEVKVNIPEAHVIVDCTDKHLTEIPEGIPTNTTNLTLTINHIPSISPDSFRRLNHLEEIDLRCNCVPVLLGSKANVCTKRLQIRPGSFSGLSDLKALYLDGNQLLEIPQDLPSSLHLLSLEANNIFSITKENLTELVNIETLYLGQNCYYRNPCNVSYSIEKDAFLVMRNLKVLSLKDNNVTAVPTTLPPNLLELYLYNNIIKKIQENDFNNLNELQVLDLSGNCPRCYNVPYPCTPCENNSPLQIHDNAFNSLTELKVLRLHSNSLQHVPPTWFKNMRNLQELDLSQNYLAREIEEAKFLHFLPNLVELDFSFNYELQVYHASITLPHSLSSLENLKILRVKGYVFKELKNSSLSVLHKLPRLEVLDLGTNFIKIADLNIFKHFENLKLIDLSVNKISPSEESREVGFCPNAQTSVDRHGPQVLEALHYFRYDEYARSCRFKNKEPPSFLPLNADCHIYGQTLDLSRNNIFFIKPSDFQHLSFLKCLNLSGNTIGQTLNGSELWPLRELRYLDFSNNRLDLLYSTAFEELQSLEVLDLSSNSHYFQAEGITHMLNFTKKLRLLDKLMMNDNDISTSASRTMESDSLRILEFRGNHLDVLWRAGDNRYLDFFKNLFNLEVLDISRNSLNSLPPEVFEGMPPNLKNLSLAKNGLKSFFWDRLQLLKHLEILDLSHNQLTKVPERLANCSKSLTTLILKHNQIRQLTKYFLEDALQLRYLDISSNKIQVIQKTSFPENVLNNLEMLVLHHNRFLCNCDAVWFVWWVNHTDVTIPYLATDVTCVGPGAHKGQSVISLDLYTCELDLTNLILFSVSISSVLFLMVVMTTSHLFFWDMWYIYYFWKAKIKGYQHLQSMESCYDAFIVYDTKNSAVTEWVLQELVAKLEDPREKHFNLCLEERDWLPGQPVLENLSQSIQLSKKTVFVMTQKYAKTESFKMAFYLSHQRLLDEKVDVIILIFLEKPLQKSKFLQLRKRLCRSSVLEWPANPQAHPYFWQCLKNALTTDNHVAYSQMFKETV

[8] = target: T5, Toll-like receptor 1 (Mus musculus) (UniProt Q9EPQ1); assay: Inhibition TLR1-mediated NO production in mouse RAW264.7 cells at 300 nM
T5 sequence (whole entry): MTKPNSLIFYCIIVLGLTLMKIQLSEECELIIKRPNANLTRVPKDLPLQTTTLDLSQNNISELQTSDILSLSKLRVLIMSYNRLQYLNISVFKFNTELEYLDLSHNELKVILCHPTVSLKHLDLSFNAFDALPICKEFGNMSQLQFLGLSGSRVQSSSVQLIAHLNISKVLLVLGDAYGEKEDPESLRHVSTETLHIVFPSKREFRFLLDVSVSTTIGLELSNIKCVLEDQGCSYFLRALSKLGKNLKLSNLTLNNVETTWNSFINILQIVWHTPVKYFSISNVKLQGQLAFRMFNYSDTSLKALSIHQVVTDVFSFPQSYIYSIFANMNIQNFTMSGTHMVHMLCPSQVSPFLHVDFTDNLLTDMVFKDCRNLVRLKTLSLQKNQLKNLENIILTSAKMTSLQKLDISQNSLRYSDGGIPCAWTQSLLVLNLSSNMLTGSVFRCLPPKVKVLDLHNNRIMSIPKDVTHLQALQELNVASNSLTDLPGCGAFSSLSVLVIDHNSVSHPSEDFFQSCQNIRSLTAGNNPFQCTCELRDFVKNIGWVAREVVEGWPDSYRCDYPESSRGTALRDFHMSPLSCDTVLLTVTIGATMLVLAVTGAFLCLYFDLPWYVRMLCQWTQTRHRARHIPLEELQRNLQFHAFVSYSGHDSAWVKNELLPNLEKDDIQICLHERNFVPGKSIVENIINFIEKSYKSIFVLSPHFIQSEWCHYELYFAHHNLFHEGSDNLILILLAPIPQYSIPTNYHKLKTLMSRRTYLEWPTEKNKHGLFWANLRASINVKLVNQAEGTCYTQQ

Chain of Toll-like receptor 4 (Homo sapiens) (O00206 whole entry): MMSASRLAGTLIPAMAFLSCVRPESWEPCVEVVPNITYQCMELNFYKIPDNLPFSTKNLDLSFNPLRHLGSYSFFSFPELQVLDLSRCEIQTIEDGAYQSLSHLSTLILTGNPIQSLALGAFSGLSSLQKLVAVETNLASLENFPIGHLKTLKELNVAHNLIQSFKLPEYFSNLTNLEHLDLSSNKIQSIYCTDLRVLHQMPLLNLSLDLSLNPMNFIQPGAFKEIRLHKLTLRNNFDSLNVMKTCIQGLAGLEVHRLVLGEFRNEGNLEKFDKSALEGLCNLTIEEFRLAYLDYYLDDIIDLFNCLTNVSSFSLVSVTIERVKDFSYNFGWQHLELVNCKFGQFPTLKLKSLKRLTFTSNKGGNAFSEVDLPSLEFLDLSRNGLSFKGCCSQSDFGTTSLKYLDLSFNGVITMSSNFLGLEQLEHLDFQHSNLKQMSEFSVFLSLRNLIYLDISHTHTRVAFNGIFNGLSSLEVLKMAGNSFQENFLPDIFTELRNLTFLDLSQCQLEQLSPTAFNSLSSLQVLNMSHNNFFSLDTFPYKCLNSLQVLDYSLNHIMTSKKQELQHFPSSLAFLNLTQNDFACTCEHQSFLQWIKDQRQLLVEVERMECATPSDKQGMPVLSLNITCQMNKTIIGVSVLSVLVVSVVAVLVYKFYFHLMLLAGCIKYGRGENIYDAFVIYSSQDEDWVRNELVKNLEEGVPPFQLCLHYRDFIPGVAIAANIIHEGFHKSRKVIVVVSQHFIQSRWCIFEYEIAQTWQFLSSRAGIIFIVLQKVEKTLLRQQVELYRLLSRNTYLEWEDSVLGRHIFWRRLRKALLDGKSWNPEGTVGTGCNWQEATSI
Chain of Toll-like receptor 2 (Mus musculus) (Q9QUN7 whole entry): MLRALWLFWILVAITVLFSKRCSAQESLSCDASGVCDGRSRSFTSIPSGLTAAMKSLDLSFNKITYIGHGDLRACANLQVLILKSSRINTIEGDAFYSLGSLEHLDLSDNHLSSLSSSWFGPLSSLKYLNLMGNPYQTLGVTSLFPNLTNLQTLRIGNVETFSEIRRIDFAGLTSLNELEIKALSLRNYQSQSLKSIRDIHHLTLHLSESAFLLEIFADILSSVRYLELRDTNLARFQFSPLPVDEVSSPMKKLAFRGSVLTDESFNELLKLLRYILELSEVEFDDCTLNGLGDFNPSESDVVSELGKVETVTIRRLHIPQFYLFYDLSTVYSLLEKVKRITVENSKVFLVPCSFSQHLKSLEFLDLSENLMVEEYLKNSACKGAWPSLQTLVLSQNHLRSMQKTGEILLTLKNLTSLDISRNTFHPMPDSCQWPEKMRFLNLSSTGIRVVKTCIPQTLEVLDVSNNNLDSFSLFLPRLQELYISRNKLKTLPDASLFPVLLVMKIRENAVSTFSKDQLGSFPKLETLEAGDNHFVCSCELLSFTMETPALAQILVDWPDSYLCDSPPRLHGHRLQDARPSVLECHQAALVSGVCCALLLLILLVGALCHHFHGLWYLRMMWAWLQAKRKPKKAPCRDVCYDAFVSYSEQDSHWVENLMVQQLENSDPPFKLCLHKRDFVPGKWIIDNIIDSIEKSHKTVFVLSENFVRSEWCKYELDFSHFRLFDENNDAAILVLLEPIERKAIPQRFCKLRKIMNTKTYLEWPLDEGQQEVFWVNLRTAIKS

Row | Activity [1] | Activity [2] | Activity [3] | Activity [4] | Activity [5] | Activity [6] | Activity [7] | Activity [8] | SMILES | Activity (RAW264.7)
1 | Active | Active | – | – | – | – | – | – | CC(C)CC(=O)Nc1ccc(OC(=O)C23CC4CC(CC(C4)C2)C3)cc1 | Non-toxic
2 | Active | Active | Active | inactive | inactive | inactive | inactive | inactive | CCOc1ccc(OCC(O)CN(C)Cc2c(C)nn(Cc3ccccc3Cl)c2C)cc1 (configuration not stated) | Non-toxic
